Each structure is given as a SMILES string. Values after ≈ are worked out from the molar mass of the structure shown.

The subject of one series is Candida parapsilosis. Description: Antifungal activity against Candida parapsilosis clinical isolates assessed as inhibition of microbial growth incubated for 24 hrs by broth microdilution method. It counts as functional. The note with it: Lodderomyces parapsilosis. The method in brief: (§1)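 Twenty-two clinical Candida isolates (8 C. albicans, 4 C. glabrata, 3 C. tropicalis, 3 C. krusei, 2 C. parapsilosis, 2 C. sake) were identified by colony morphology and biochemistry and subcultured at 35 °C for purity. Compounds were dissolved in DMSO and tested by broth microdilution in Sabouraud dextrose broth per NCCLS/CLSI/EUCAST guidance. Values are geometric mean MIC per species (µg/mL).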

In series [1] the test system is Streptococcus alpha-hemolyticus (Streptococcus sp.). Description: Antibacterial activity against Streptococcus Streptococcus alpha hemolyticus assessed as inhibition of microbial growth incubated for 18 to 22 hrs by broth microdilution method. On the technique in general: Dilution methods test growth across graded concentrations, often in twofold steps.
In a further series the test system is Escherichia coli. Description: Antibacterial activity against Escherichia coli assessed as inhibition of microbial growth incubated for 18 to 22 hrs by broth microdilution method. Format: functional. The method in brief:
(§2)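 Broth microdilution in Mueller-Hinton II broth following NCCLS recommendations; compounds dissolved in DMSO.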

Series [2] in a line: Cytotoxicity against human Hep2 cells assessed as reduction in cell viability incubated for 24 hrs by trypan blue dye exclusion assay. Format: cell-based. The note with it: HEp-2 cells. The method in brief:
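Hep2 (human laryngeal epidermoid carcinoma) cells were exposed to five concentrations from 0.05 to 100 µg/mL for 24 h at 37 °C, and viability was scored by Trypan Blue exclusion as survival fraction. Controls were medium alone, DMSO-treated cells and 1 mM sodium nitroprusside. CC50 is the mean ± SD of at least three independent experiments.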

The nature of series [3]: Selectivity index, ratio of CC50 for human Hep2 cells to MIC for Candida albicans clinical isolates. Format: toxicity. The note with it: HEp-2 cells, read-out: Selectivity Index. The method in brief:
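Calculated as Hep2 CC50 (Trypan Blue exclusion, 24 h, 37 °C) divided by MIC against C. albicans.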

For a further series, the system named is Enterococcus faecalis. Description: Antibacterial activity against Streptococcus faecalis assessed as inhibition of microbial growth incubated for 18 to 22 hrs by broth microdilution method. It counts as functional. An outline of the steps: as §2
The next series deals with Candida albicans. Description: Antifungal activity against Candida albicans clinical isolates assessed as inhibition of microbial growth incubated for 24 hrs by broth microdilution method. Format: functional. The method in brief:
as §1

The subject of another series is Proteus mirabilis. Kind of series: Antibacterial activity against Proteus mirabilis assessed as inhibition of microbial growth incubated for 18 to 22 hrs by broth microdilution method. It counts as functional. The method in brief: as §2
The next series deals with [Candida] sake. Kind of series: Antifungal activity against Candida sake clinical isolates assessed as inhibition of microbial growth incubated for 24 hrs by broth microdilution method. It counts as functional. The note with it: Fermentozyma sake. An outline of the steps: as §1
In the next series the test system is Candida tropicalis. Kind of series: Antifungal activity against Candida tropicalis clinical isolates assessed as inhibition of microbial growth incubated for 24 hrs by broth microdilution method. It counts as functional. The method in brief:
as §1

The subject of the next series is Staphylococcus aureus. Kind of series: Antibacterial activity against Staphylococcus aureus assessed as inhibition of microbial growth incubated for 18 to 22 hrs by broth microdilution method. It counts as functional. The method in brief:
as §2

A further series concerns Staphylococcus warneri. Kind of series: Antibacterial activity against Staphylococcus warneri assessed as inhibition of microbial growth incubated for 18 to 22 hrs by broth microdilution method. Format: functional. The method in brief:
as §2

The next series concerns Klebsiella oxytoca. Kind of series: Antibacterial activity against Klebsiella oxytoca assessed as inhibition of microbial growth incubated for 18 to 22 hrs by broth microdilution method. It counts as functional. The method in brief:
as §2

A further series has as its system Pichia kudriavzevii. Kind of series: Antifungal activity against Candida krusei clinical isolates assessed as inhibition of microbial growth incubated for 24 hrs by broth microdilution method. Format: functional. The method in brief:
as §1

The test system of a further series is Enterobacter. Description: Antibacterial activity against Enterobacter spp. assessed as inhibition of microbial growth incubated for 18 to 22 hrs by broth microdilution method. It counts as functional. An outline of the steps: as §2
For the next series, the system named is Nakaseomyces glabratus. Kind of series: Antifungal activity against Candida glabrata clinical isolates assessed as inhibition of microbial growth incubated for 24 hrs by broth microdilution method. It counts as functional. An outline of the steps: as §1

Turning to `CCC(CC)=N/N=C1\NC(=O)CS1`, the MIC is 2 µg/mL with Candida parapsilosis; ≥ 256 µg/mL in series [1]; ≥ 256 µg/mL with Escherichia coli; ≥ 256 µg/mL in the series with Enterococcus faecalis; 2 µg/mL in the series on Candida albicans; ≥ 256 µg/mL with Proteus mirabilis. In addition, the MIC in series [Candida] sake is 2 µg/mL; in the series with Candida tropicalis, 4 µg/mL; in the series on Staphylococcus aureus, ≥ 256 µg/mL; in the series on Staphylococcus warneri, ≥ 256 µg/mL; with Klebsiella oxytoca it was ≥ 256 µg/mL; in the series on Pichia kudriavzevii it was 2 µg/mL. For the same compound, the MIC in the series with Enterobacter is ≥ 256 µg/mL; with Nakaseomyces glabratus, 1 µg/mL. Further, the half-maximal cytotoxic concentration (CC50) at 24 h in series [2] was 49.2 µg/mL (≈ 247 µM). For the same compound, the selectivity ratio in [3] was found to be 24.5.

With `CCCCC/C(C)=N\N=C1/NC(=O)CS1`, the MIC in the series with Candida parapsilosis is 8 µg/mL; in series [1], ≥ 256 µg/mL; in the series with Escherichia coli it was ≥ 256 µg/mL; in the series with Enterococcus faecalis, ≥ 256 µg/mL; with Candida albicans, 2 µg/mL; in the series with Proteus mirabilis it was ≥ 256 µg/mL. In addition, the MIC in series [Candida] sake was 8 µg/mL; in the series on Candida tropicalis, 4 µg/mL; in the series with Staphylococcus aureus, ≥ 256 µg/mL; with Staphylococcus warneri, ≥ 256 µg/mL; in the series on Klebsiella oxytoca it was ≥ 256 µg/mL; in the series on Pichia kudriavzevii, 8 µg/mL. The minimal inhibitory concentration (MIC) in the series with Enterobacter was ≥ 256 µg/mL; in the series on Nakaseomyces glabratus, 2 µg/mL. For the same compound, the CC50 at 24 h in series [2] turned out to be 71.8 µg/mL (≈ 316 µM). In addition, the selectivity ratio in [3] worked out at 35.5.

On to `CCCC/C(CC)=N\N=C1/NC(=O)CS1`, for which the MIC was 2 µg/mL in the series on Candida parapsilosis; ≥ 256 µg/mL in [1]; ≥ 256 µg/mL in the series on Escherichia coli; ≥ 256 µg/mL in the series on Enterococcus faecalis; 4 µg/mL with Candida albicans; ≥ 256 µg/mL in the series on Proteus mirabilis. In addition, the MIC in series [Candida] sake is 4 µg/mL; in the series with Candida tropicalis, 1 µg/mL; with Staphylococcus aureus, ≥ 256 µg/mL; with Staphylococcus warneri it was ≥ 256 µg/mL; in the series with Klebsiella oxytoca it was ≥ 256 µg/mL; in the series with Pichia kudriavzevii, 2 µg/mL. In addition, the minimum inhibitory concentration (MIC) in the series on Enterobacter is ≥ 256 µg/mL; in the series on Nakaseomyces glabratus it was 1 µg/mL. In addition, the CC50 at 24 h in series [2] came out at 46.4 µg/mL (≈ 204 µM). Also, the selectivity ratio in series [3] was determined as 11.5.

`CC1CCC/C1=N/N=C1\NC(=O)CS1` (centres undefined): the MIC with Candida parapsilosis is 2 µg/mL; in series [1], ≥ 256 µg/mL; with Escherichia coli it was ≥ 256 µg/mL; in the series with Enterococcus faecalis, ≥ 256 µg/mL; with Candida albicans, 2 µg/mL; in the series with Proteus mirabilis it was ≥ 256 µg/mL. Further, the minimum inhibitory concentration (MIC) was 2 µg/mL in series [Candida] sake; 8 µg/mL in the series with Candida tropicalis; ≥ 256 µg/mL in the series with Staphylococcus aureus; ≥ 256 µg/mL in the series with Staphylococcus warneri; ≥ 256 µg/mL in the series with Klebsiella oxytoca; 2 µg/mL in the series on Pichia kudriavzevii. Further, the figures for the MIC in the series with Enterobacter and with Nakaseomyces glabratus were ≥ 256 µg/mL and 1 µg/mL, respectively. Also, the half-maximal cytotoxic concentration (CC50) at 24 h in series [2] was determined as 52.8 µg/mL (≈ 250 µM). In addition, in [3], the selectivity ratio is 26.

For `CC1CC/C(=N/N=C2\NC(=O)CS2)C1` (centres undefined), the minimal inhibitory concentration (MIC) with Candida parapsilosis was 2 µg/mL; in [1], ≥ 256 µg/mL; in the series with Escherichia coli, ≥ 256 µg/mL; with Enterococcus faecalis, ≥ 256 µg/mL; with Candida albicans, 2 µg/mL; in the series on Proteus mirabilis, ≥ 256 µg/mL. The MIC in series [Candida] sake was 2 µg/mL; in the series on Candida tropicalis it was 2 µg/mL; with Staphylococcus aureus, ≥ 256 µg/mL; in the series with Staphylococcus warneri, ≥ 256 µg/mL; in the series on Klebsiella oxytoca, ≥ 256 µg/mL; in the series with Pichia kudriavzevii it was 2 µg/mL. Also, the minimum inhibitory concentration (MIC) in the series on Enterobacter is ≥ 256 µg/mL; with Nakaseomyces glabratus, 2 µg/mL. Moreover, in series [2], the cytotoxic concentration (CC50) at 24 h was found to be 50.8 µg/mL (≈ 240 µM). Moreover, the selectivity ratio in [3] came to 25.

Regarding `CC1CCCC/C1=N/N=C1\NC(=O)CS1` (centres undefined), the MIC is 2 µg/mL with Candida parapsilosis; ≥ 256 µg/mL in series [1]; ≥ 256 µg/mL in the series with Escherichia coli; ≥ 256 µg/mL with Enterococcus faecalis; 2 µg/mL with Candida albicans; ≥ 256 µg/mL in the series on Proteus mirabilis. In addition, the MIC is 2 µg/mL in series [Candida] sake; 8 µg/mL in the series with Candida tropicalis; ≥ 256 µg/mL with Staphylococcus aureus; ≥ 256 µg/mL with Staphylococcus warneri; ≥ 256 µg/mL in the series on Klebsiella oxytoca; 2 µg/mL with Pichia kudriavzevii. Also, the results for the minimum inhibitory concentration (MIC) in the series with Enterobacter and in the series on Nakaseomyces glabratus were ≥ 256 µg/mL and 1 µg/mL, respectively. For the same compound, the CC50 at 24 h in [2] was found to be 52.6 µg/mL (≈ 233 µM). In addition, the selectivity ratio in series [3] stood at 26.

`C/C(=N/N=C1\NC(=O)CS1)c1cccs1`: the minimum inhibitory concentration (MIC) in the series on Candida parapsilosis was 16 µg/mL; in series [1] it was ≥ 256 µg/mL; with Escherichia coli, ≥ 256 µg/mL; in the series on Enterococcus faecalis it was ≥ 256 µg/mL; in the series with Candida albicans, 2 µg/mL; with Proteus mirabilis it was ≥ 256 µg/mL. The MIC was 16 µg/mL in series [Candida] sake; 2 µg/mL in the series on Candida tropicalis; ≥ 256 µg/mL with Staphylococcus aureus; ≥ 256 µg/mL in the series with Staphylococcus warneri; ≥ 256 µg/mL in the series with Klebsiella oxytoca; 8 µg/mL with Pichia kudriavzevii. The MIC in the series on Enterobacter was ≥ 256 µg/mL; with Nakaseomyces glabratus, 1 µg/mL. The CC50 at 24 h in series [2] is > 100 µg/mL. Also, in series [3], the selectivity ratio is > 50.

In the case of `C/C(=N/N=C1\NC(=O)CS1)c1ccccn1`, the MIC is 16 µg/mL in the series on Candida parapsilosis; ≥ 256 µg/mL in [1]; ≥ 256 µg/mL in the series with Escherichia coli; ≥ 256 µg/mL in the series on Enterococcus faecalis; 2 µg/mL in the series with Candida albicans; ≥ 256 µg/mL in the series with Proteus mirabilis. The minimal inhibitory concentration (MIC) in [Candida] sake was 16 µg/mL; with Candida tropicalis it was 1 µg/mL; in the series on Staphylococcus aureus it was ≥ 256 µg/mL; in the series on Staphylococcus warneri, ≥ 256 µg/mL; in the series on Klebsiella oxytoca, ≥ 256 µg/mL; in the series with Pichia kudriavzevii, 8 µg/mL. Moreover, the results for the MIC in the series on Enterobacter and with Nakaseomyces glabratus were ≥ 256 µg/mL and 1 µg/mL, respectively. Besides, the CC50 at 24 h in series [2] turned out to be 56.8 µg/mL (≈ 242 µM). The selectivity ratio in series [3] came out at 28.

Take `O=C1CSC(NN=C2CCCC2)=N1`: the minimum inhibitory concentration (MIC) in the series on Candida parapsilosis is 2 µg/mL; in series [1] it was ≥ 256 µg/mL; in the series on Escherichia coli, ≥ 256 µg/mL; in the series on Enterococcus faecalis, ≥ 256 µg/mL; with Candida albicans, 2 µg/mL; with Proteus mirabilis, ≥ 256 µg/mL. The MIC was 2 µg/mL in series [Candida] sake; 2 µg/mL in the series on Candida tropicalis; ≥ 256 µg/mL in the series with Staphylococcus aureus; ≥ 256 µg/mL in the series with Staphylococcus warneri; ≥ 256 µg/mL in the series on Klebsiella oxytoca; 2 µg/mL in the series with Pichia kudriavzevii. The MIC with Enterobacter is ≥ 256 µg/mL; in the series on Nakaseomyces glabratus, 2 µg/mL. Also, the CC50 at 24 h in series [2] came out at 22.2 µg/mL (≈ 113 µM). Moreover, in [3], the selectivity ratio worked out at 11.1.

Usually MIC stands for the smallest concentration in the dilution series that meets the test's criterion for growth inhibition. One may read the CC50 as the concentration at which the toxic effect on the cells reaches its halfway point.

The record behind these values is ChEMBL document CHEMBL4190362, “Synthesis, biological evaluation and quantitative structure-active relationships of 1,3-thiazolidin-4-one derivatives. A promising chemical scaffold endowed with high antifungal potency and low cytotoxicity” (Eur J Med Chem, 2017).
